Tests used:
[1] = test system: woodchuck hepatitis virus (WHV); assay: Efficacy study in WHV-positive woodchucks; format: in vivo
Outline: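 Adult chronically WHV-infected woodchucks of both sexes (serum WHV DNA, WHsAg and WHeAg positive; anti-WHs and anti-WHe negative) stratified into four groups, n = 5. Daily oral nucleoside analogue (0.1 mg/kg/day) or PBS vehicle in diet for 4 weeks. Then 12 weeks adding weekly oral TLR7 agonist (5.0–30.0 mg/kg/week) or carboxymethyl cellulose/tween-80 vehicle. Then 4 weeks daily drug only, followed to week 36. Serum WHsAg and anti-WHs by enzyme immunoassay. WHeAg and anti-WHe by cross-reactive ELISA OD.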

[2] = mice; cited from earlier work
[3] = cited from earlier work
serum IP-10, IL-6, TNF-α = assay: Mouse PD study: serum cytokines after single oral dose; format: in vivo, C57BL/6 mice; conditions: serum at 3 hours
Outline: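 Female C57BL/6 mice, 7-8 weeks old, given a single oral dose of test compound at 0.3, 3, 30 or 300 mg/kg. Bled at 3 hours. Serum IP-10, IL-6 and TNF-α quantified as pg/mL, reported as mean ± SD.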

[4] = cited from earlier work; remark: listed apart in the source
OAS1 transcript in blood = conditions: woodchuck model; cited from earlier work

Row | Compound | woodchucks with recrudescence of WHV replication after drug withdrawal ([1]; Group 1) | animals with undetectable serum WHeAg during the study ([1]; Group 1, n = 5) | animals with undetectable serum WHsAg during the study ([1]; Group 1, n = 5) | elicitation of anti-WHs antibodies ([1]; monotherapy (Groups 1 and 2)) | volume of distribution [2] | clearance in mouse liver microsomes [3] | serum IL-6 level relative to APR002 (serum IP-10, IL-6, TNF-α; high oral doses) [fold] | serum TNF-α level relative to APR002 (serum IP-10, IL-6, TNF-α; high oral doses) [fold] | slope of serum IP-10 dose response (serum IP-10, IL-6, TNF-α; single oral dose 0.3-300 mg/kg) | clearance in human liver microsomes [4] | fold change in blood OAS1 (OAS1 transcript in blood) [fold]
1 | C=C1[C@H](CO)[C@@H](O)C[C@@H]1n1cnc2c(=O)[nH]c(N)nc21 [ETV, entecavir] | all five | five | four | did not occur in any animal | – | – | – | – | – | – | –
2 | CCCCOc1nc(N)c2c(n1)N(Cc1cccc(CN3CCCC3)c1)CC(=O)N2 [GS-9620] | – | – | – | – | high volume of distribution | fast clearance | > 6 | > 4 | 2.8 | fast clearance | 5
